How the values were obtained:
[1] = biological target: T1, RePC (Rhizobium etli pyruvate carboxylase) (Rhizobium etli, UniProt Q2K340); experiment: malate dehydrogenase-coupled pyruvate carboxylation assay, global fit; type: biochemical
T1 sequence (Q2K340 1-1154): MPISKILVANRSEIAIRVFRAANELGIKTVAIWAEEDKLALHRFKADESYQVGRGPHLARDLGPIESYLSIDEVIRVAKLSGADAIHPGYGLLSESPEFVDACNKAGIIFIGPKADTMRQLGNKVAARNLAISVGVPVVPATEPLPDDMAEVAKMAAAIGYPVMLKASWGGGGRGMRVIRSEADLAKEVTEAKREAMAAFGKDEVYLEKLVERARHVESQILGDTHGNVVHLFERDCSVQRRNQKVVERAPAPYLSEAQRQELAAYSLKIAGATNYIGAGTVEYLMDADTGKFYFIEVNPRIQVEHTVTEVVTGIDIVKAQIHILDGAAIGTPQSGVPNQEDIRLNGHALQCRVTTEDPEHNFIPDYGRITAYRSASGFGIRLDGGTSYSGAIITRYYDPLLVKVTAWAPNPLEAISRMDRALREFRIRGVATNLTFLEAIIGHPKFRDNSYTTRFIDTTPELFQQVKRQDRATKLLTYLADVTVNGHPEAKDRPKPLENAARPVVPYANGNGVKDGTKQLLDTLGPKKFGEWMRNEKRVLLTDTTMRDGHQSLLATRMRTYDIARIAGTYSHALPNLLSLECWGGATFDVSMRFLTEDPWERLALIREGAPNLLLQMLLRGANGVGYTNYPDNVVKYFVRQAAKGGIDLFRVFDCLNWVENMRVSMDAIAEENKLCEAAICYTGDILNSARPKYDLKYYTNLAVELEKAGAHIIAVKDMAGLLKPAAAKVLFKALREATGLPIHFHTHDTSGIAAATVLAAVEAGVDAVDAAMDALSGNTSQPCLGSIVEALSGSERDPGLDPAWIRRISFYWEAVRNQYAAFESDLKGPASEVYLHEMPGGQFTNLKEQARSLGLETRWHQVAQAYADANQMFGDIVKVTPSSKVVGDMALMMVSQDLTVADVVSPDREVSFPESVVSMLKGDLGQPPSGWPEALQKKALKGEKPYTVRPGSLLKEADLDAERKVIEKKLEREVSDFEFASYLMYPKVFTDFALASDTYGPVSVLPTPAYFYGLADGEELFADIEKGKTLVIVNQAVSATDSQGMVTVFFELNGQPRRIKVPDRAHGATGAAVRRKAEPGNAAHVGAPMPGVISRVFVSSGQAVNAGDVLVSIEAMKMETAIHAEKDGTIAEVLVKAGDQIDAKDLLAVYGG

[2] = biological target: T1, RePC (Rhizobium etli pyruvate carboxylase); experiment: malate dehydrogenase-coupled pyruvate carboxylation assay; type: biochemical
How it was run: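 N-terminally His-tagged R. etli enzyme, expressed in E. coli BL21(DE3). NADH oxidation followed, with oxaloacetate converted to malate by 5 units of malate dehydrogenase. Run at 30 °C in 0.1 M Tris-HCl pH 7.8 with 20 mM NaHCO3, 6 mM MgCl2, 1 mM MgATP, 0.2 mM NADH and 10 mM pyruvate. Activator varied 0–150 μM at 0–8 mM L-aspartate. kapp = initial velocity/enzymic biotin. Hill-equation nonlinear least-squares fit gives the activation constant.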

Ki [1] [µM] | EC50 [2] [µM] | Compound
1260 ± 80 | – | N[C@@H](CC(=O)O)C(=O)O [L-aspartate]
– | 7.3 ± 0.9 | CC(=O)SCCNC(=O)CCNC(=O)[C@H](O)C(C)(C)COP(=O)(O)OP(=O)(O)OC[C@H]1O[C@@H](n2cnc3c(N)ncnc32)[C@H](O)[C@@H]1OP(=O)(O)O [acetyl-CoA]

— PMC4238798 (Biochemistry, 2014)
